In ChEMBL document CHEMBL3352381, “Discovery of covalent inhibitors of glyceraldehyde-3-phosphate dehydrogenase, a target for the treatment of malaria” (J Med Chem, 2014):
Calls of active or inactive are those of the source. No cut-off for these calls is given here.

Experiments:
[1] = molecular target: Glyceraldehyde-3-phosphate dehydrogenase (Plasmodium falciparum) (UniProt Q8T6B1); assay: Inhibition of recombinant Plasmodium falciparum GAPDH expressed in Escherichia coli by time course assay
Summary of the method: (§1)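 Pf GAPDH incubated with inhibitor, aliquots withdrawn over time for activity assay; control enzyme kept without inhibitor under the same conditions. Activity normalized to the inhibitor-free value. Time courses fitted to a sum of two exponential decays. kobs obtained by fitting residual activity versus incubation time to a mechanism-based inhibition equation (kinact, Ki). Duplicates.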

[2] = molecular target: Glyceraldehyde-3-phosphate dehydrogenase (Plasmodium falciparum) (UniProt Q8T6B1); assay: Inhibition of recombinant Plasmodium falciparum GAPDH expressed in Escherichia coli at 50 to 200 uM by time course assay; details: TDE = time-dependent effect; summary of the method: as §1
[3] = molecular target: Glyceraldehyde-3-phosphate dehydrogenase (Plasmodium falciparum) (UniProt Q8T6B1); assay: Irreversible inhibition of recombinant Plasmodium falciparum GAPDH expressed in Escherichia coli by time course assay
Summary of the method: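 Pf GAPDH was incubated with inhibitor at 50–300 μM, and enzyme activity was assayed over the incubation time. Activity was normalized to the same enzyme kept under identical conditions without inhibitor. Residual-activity time courses were fitted to a sum of two exponential decays. kobs was obtained by fitting the mechanism-based inhibition equation, giving kinact and Ki. Experiments were done in duplicate.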

[4] = molecular target: Glyceraldehyde-3-phosphate dehydrogenase (Plasmodium falciparum) (UniProt Q8T6B1); assay: Inhibition of recombinant Plasmodium falciparum GAPDH expressed in Escherichia coli assessed as ratio of kinact to Ki by Kitz-Wilson double-reciprocal plot; summary of the method: as §1
[5] = molecular target: Glyceraldehyde-3-phosphate dehydrogenase (Plasmodium falciparum) (UniProt Q8T6B1); assay: Inhibition of unmodified recombinant Plasmodium falciparum GAPDH at 200 uM measured after overnight incubation by mass spectroscopy in presence of trypsin
Summary of the method: (§2)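 Pf GAPDH incubated overnight with inhibitor at 200 μM. MALDI-TOF on undigested protein (double-layer CHCA matrix) or on tryptic digests (thin-layer CHCA), with MS/MS. Cys alkylation checked by 1 h treatment of 20 μM enzyme with 10-fold excess iodoacetamide before analysis.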

[6] = molecular target: Glyceraldehyde-3-phosphate dehydrogenase (Plasmodium falciparum) (UniProt Q8T6B1); assay: Inhibition of undigested recombinant Plasmodium falciparum GAPDH at 200 uM measured after overnight incubation by mass spectroscopy; summary of the method: as §2
[7] = molecular target: Glyceraldehyde-3-phosphate dehydrogenase (Homo sapiens) (UniProt P04406); assay: Inhibition of human GAPDH assessed as ratio of kinact to Ki by Kitz-Wilson double-reciprocal plot at pH 7.4
Sequence of Glyceraldehyde-3-phosphate dehydrogenase (Homo sapiens) (P04406 2-335 limits assumed): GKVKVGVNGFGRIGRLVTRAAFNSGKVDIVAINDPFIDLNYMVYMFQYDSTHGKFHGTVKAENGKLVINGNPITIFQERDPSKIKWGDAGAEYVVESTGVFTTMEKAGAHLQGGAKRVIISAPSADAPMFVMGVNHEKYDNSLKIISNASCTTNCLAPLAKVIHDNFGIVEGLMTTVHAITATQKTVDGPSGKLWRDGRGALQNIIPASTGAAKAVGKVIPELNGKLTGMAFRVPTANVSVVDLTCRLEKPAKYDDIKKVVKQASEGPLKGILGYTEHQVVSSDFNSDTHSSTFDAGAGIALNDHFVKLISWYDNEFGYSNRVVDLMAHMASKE

[8] = molecular target: Glyceraldehyde-3-phosphate dehydrogenase (Plasmodium falciparum) (UniProt Q8T6B1); assay: Inhibition of recombinant Plasmodium falciparum GAPDH expressed in Escherichia coli at 50 to 300 uM by time course assay; summary of the method: as §1
[9] = molecular target: Glyceraldehyde-3-phosphate dehydrogenase (Plasmodium falciparum) (UniProt Q8T6B1); assay: Inhibition of recombinant Plasmodium falciparum GAPDH expressed in Escherichia coli by UV-vis spectroscopy
Summary of the method: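 Enzyme at 400 μM incubated with inhibitor. Absorption spectra recorded until reaction completion to follow loss of the Racker band.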

Sequence of Glyceraldehyde-3-phosphate dehydrogenase (Plasmodium falciparum) (Q8T6B1 as listed by the source): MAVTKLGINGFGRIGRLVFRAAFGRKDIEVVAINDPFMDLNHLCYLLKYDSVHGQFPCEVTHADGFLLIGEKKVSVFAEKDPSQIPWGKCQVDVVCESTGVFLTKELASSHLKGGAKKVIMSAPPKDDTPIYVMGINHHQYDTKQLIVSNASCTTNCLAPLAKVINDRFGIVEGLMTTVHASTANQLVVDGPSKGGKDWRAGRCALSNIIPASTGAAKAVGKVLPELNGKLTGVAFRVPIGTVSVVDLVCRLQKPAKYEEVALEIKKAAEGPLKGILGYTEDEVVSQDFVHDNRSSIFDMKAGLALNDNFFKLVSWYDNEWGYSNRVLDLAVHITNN

| SMILES | inhibition [1] | inhibition [2] | inhibition [3] | Ratio [4] | inhibition [5] | inhibition [6] | Ratio [7] | inhibition [8] | inhibition [9] |
| --- | --- | --- | --- | --- | --- | --- | --- | --- | --- |
| N[C@H](C(=O)O)[C@@H]1CC(Cl)=NO1 | Dose-dependent effect | tde | Active | – | – | – | – | – | – |
| CC(C)(C)OC(=O)N1CC2ON=C(Br)C2C1 (racemic) | Dose-dependent effect | tde | – | 4.8 M⁻¹ s⁻¹ | – | – | – | – | – |
| O=C(N[C@H](C(=O)O)[C@@H]1CC(Br)=NO1)OCc1ccccc1 | Dose-dependent effect | tde | – | 2.6 M⁻¹ s⁻¹ | Active | – | – | – | – |
| O=C(O)CC1CC(Br)=NO1 (racemic) | Dose-dependent effect | tde | – | 0.7 M⁻¹ s⁻¹ | – | – | – | – | – |
| COC(=O)[C@@H](N)[C@@H]1CC(Br)=NO1 | Dose-dependent effect | tde | – | 10.7 M⁻¹ s⁻¹ | Active | Active | – | – | – |
| C=CC=O | – | – | – | – | – | – | 297 M⁻¹ s⁻¹ | – | – |
| CC(C)(C)OC(=O)NCC1CC(Br)=NO1 (racemic) | Dose-dependent effect | – | – | 2.9 M⁻¹ s⁻¹ | – | Active | – | Active | – |
| BrC1=NOC(c2ccccc2)C1 (racemic) | Dose-dependent effect | tde | Active | 10.3 M⁻¹ s⁻¹ | – | – | – | – | Active |
| C=CC(N)=O | – | – | – | – | – | – | 0.053 M⁻¹ s⁻¹ | – | – |
| N[C@H](C(=O)O)[C@@H]1CC(Br)=NO1 | Dose-dependent effect | tde | Active | 0.7 M⁻¹ s⁻¹ | – | – | – | – | – |
| BrC1=NOC(c2ccncc2)C1 (racemic) | Dose-dependent effect | tde | – | 0.47 M⁻¹ s⁻¹ | – | – | – | – | – |
| N[C@H](C(=O)OCc1ccccc1)[C@@H]1CC(Br)=NO1 | Dose-dependent effect | tde | – | 6.6 M⁻¹ s⁻¹ | – | Active | – | – | – |
| Oc1ccc(C2CC(Br)=NO2)cc1 (racemic) | Dose-dependent effect | tde | – | 3.1 M⁻¹ s⁻¹ | – | – | – | – | – |
| ClC1=NOC(c2ccccc2)C1 (racemic) | Dose-dependent effect | tde | Active | – | – | – | – | – | – |
